A selection: hits, their analogues and other compounds. The true share with any hit is near 2.9%.
TRPC4 act: opens the mouse TRPC4 cation channel; HEK293 TRPC4beta/mu-opioid, Fluo4 calcium fluorescence; active compounds read high; B-score at 10 µM; hit rate 0.49% among 310,000; AID 2237;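 active means B-score above 5 SD of library B-scores, and initial fluorescence ratio not above library mean plus 5 SD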;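 further: positive B-score marks a calcium rise read as TRPC4 activation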
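Material: HEK293 stable line with TRPC4beta plus mu-opioid receptor; technique: Fluo4 calcium-sensitive dye fluorescence, kinetic, 1 Hz baseline; timing: Fluo4 dye loading 45 min at room temperature, 110 s recording; controls: assay buffer as low control, maximal DAMGO as high control; read-out: integrated baseline-normalised fluorescence ratio, converted to per-well B score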
Kir21 block: inhibitors of mouse Kir2.1 inward-rectifier potassium channel. hit rate 0.85% among 310,000. HEK293-Kir2.1, FluxOR thallium flux fluorescence; active compounds read low. AID 1672. P35561. B-score at 10 µM;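 active means fluorescence ratio B-score at or below minus 3 SD of library scores, with starting-brightness B-score within 2 SD, cut at about -4.2 in these data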;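 further: channel flux triggered by added potassium and thallium sulfate stimulus; B-score of peak minus minimum fluorescence over baseline after thallium stimulus; more negative B-score means stronger Kir2.1 block with less thallium influx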
Target sequence (P35561 whole entry, looked up): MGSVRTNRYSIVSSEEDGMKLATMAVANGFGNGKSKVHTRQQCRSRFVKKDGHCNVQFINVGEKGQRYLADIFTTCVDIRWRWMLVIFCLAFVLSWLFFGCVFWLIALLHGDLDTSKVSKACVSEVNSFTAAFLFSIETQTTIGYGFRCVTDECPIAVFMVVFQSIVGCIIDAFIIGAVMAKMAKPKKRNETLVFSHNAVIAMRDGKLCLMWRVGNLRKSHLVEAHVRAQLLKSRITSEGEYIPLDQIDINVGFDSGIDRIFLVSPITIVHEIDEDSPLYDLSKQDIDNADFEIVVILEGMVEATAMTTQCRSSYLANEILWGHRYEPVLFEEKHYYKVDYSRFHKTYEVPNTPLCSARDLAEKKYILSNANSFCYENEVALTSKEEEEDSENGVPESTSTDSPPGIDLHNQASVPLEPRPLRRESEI
TRPC6 inh: blocks the mouse TRPC6 cation channel; HEK293-TRPC6, membrane potential dye, ACh-evoked depolarization; active compounds read low; B-score at 10 µM; hit rate 1.1% among 310,000;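 active means B-score under library mean minus 3 SD, initial fluorescence not abnormally high, positive integrated signal ratio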;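 further: B-score derived from integrated fluorescence ratio over the kinetic read; more negative B-score means stronger inhibition of depolarization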
TRPC4 PAM: allosterically enhances the mouse TRPC4 cation channel; HEK293 TRPC4beta/mu-opioid, DAMGO EC20, Fluo-4 Ca2+ flux; active compounds read high; B-score at 10 µM; hit rate 0.42% among 310,000; AID 2227;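 active means B-score of calcium response area above 5 SD of library B-scores, with initial fluorescence ratio within 5 SD of library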
TRPC4 block: inhibitors of mouse TRPC4 channel | Q9QUQ5 | HEK293 TRPC4beta/mu-opioid, DAMGO-evoked Fluo4 calcium flux; active compounds read low | B-score at 10 µM | hit rate 0.39% among 300,000 | AID 2247;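 active means B-score over 3 SD under the library average, no early fluorescence shift, positive overall ratio signal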
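Assay system: HEK293 cells with stable TRPC4beta plus mu-opioid receptor expression; Probe or stimulus: DAMGO in two steps, submaximal then maximal; Dosing: single-point compound dosing; Measured by: Fluo4 calcium-dye fluorescence, kinetic read; Read-out basis: B score from integrated Fluo4 fluorescence ratio.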
TRPC6 activator: activates the mouse TRPC6 cation channel; HEK293-TRPC6 membrane potential dye fluorescence; active compounds read high; B-score at 10 µM; hit rate 0.13% among 310,000; AID 2550;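 active means B-score of the integrated fluorescence ratio above library mean plus 3 SD, and starting fluorescence ratio within library mean plus 5 SD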;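 further: higher score means more depolarization so channel activation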
hERG inh: counter-screen for Kir2.1 inhibitors: effect on human hERG; shares compounds with Kir21 block; hERG-expressing cells, thallium flux; inhibition, % at 10 µM; hit rate 20% among 320;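 further: host cells are CHO cells stably expressing hERG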
KCNK9 inh: tests whether Kir2.1 inhibitors also affect human KCNK9. AID 2329. shares compounds with Kir21 block. hit rate 5% among 320. inhibition, % at 10 µM. KCNK9-expressing cells, ion flux inhibition
Kir2-1 patch inh: mouse Kir2.1 inward rectifier channel inhibition; shares compounds with Kir21 block; hit rate 71% among 320; inhibition, % at 25 µM; Kir2.1 cells, automated patch-clamp current inhibition
TRPC4 sel inh 2: mouse TRPC4 off-target activity of TRPC6 inhibitors, second screen | shares compounds with TRPC6 inh | HEK293 TRPC4/MOR, membrane potential dye fluorescence; channel activated by saturating DAMGO dose | inhibition, % at 10 µM | hit rate 42% among 920 | AID 2776;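 active means compounds whose fluorescence signal differed from control wells by over 3 SD, either direction, in both duplicate plates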
TRPC4 spec: tests whether TRPC6 inhibitors also affect mouse TRPC4; shares compounds with TRPC6 inh; HEK293 TRPC4/mu-opioid, membrane potential fluorescence; activity change, negative = inhibition, % at 10 µM; hit rate 61% among 920;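 active means rise or fall in signal beyond 3 SD of buffer-only wells in both replicate plates, either sign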;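 further: integrated kinetic ratio of fluorescence range over baseline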
HEK293 MPD ctr 2-1: second counter-screen for TRPC6 inhibitors: parental HEK293 cells | signal change vs control, % at 10 µM | hit rate 31% among 920 | parental HEK293 membrane potential dye fluorescence; maximal acetylcholine challenge after compound addition | shares compounds with TRPC6 inh;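 active means membrane potential signal moving either way by over 3 SD of the maximum-effect control, in both duplicate plates, meaning non-specific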
HEK293 MPD ctr-1: checks TRPC6 inhibitor effects in parental HEK293 cells; shares compounds with TRPC6 inh; parental HEK293 membrane potential dye fluorescence; membrane potential signal change, % at 10 µM; hit rate 60% among 920; AID 2780;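 active means membrane potential signal shifting up or down by more than 3 SD of buffer-only wells, on both duplicate plates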
HEK293 MPD ctr-2: checks TRPC6 modulator effects in parental HEK293 cells. shares compounds with TRPC6 inh. membrane potential dye fluorescence. hit rate 51% among 2,400. membrane potential signal change, % at 10 µM;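 active means membrane potential signal moves up or down beyond 5 SD from buffer-only wells, on both duplicate plates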
HEK293 MPD ctr 2-2: parental HEK293 nonspecific activity of TRPC6 modulators, second screen | shares compounds with TRPC6 inh | membrane potential dye fluorescence; after compound, maximal acetylcholine stimulation | inhibition, % at 10 µM | hit rate 14% among 2,400 | AID 488926;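 active means membrane potential signal drops by more than 5 SD from the mean control signal, in both duplicate plates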
TRPC4 ctr mod: tests whether TRPC6 modulators also affect mouse TRPC4; hit rate 69% among 2,400; shares compounds with TRPC6 inh; HEK293 TRPC4/mu-opioid, membrane potential fluorescence; percent change from control (negative = decrease, positive = increase), % at 10 µM;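 active means membrane potential signal moved up or down beyond 5 SD of buffer control wells, in both duplicate plates, actives on both sides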
TRPC4/MOR inh 2: second check of whether TRPC6 modulators also affect mouse TRPC4; shares compounds with TRPC6 inh; inhibition, % at 10 µM; AID 488928; HEK293 TRPC4/mu-opioid, membrane potential dye fluorescence; stimulated with maximal-effect DAMGO; hit rate 55% among 2,400;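 active means drop in membrane potential signal beyond 5 SD of the control wells in both duplicate plates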;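 further: TRPC4 counter screen for TRPC6 hits run under conditions tuned for TRPC6 not TRPC4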
TRPC6 block conf: mouse TRPC6 inhibitor confirmation; shares compounds with TRPC6 inh; inhibition, % at 10 µM; HEK293-TRPC6, membrane potential dye, ACh-evoked depolarization; hit rate 43% among 3,300;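 active means fluorescence ratio falls more than 5 SD below the full-stimulation control mean, in both duplicate runs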;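 further: integrated fluorescence ratio of peak minus minimum over baseline after agonist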
TRPC6 act confirm: mouse TRPC6 activator confirmation. shares compounds with TRPC6 inh. HEK293-TRPC6 membrane potential dye fluorescence, FDSS. activation, % at 10 µM. hit rate 11% among 2,800. AID 488961;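 active means ratio signal rise beyond 5 SD above unstimulated control wells' mean, seen in both duplicate runs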
Hits are given with their value; - = inactive; . = no result given. Unless noted, how the calls were made is not given here.

SMILES	TRPC4 act	Kir21 block	TRPC6 inh	TRPC4 PAM	TRPC4 block	TRPC6 activator	hERG inh	KCNK9 inh	Kir2-1 patch inh	TRPC4 sel inh 2	TRPC4 spec	HEK293 MPD ctr 2-1	HEK293 MPD ctr-1	TRPC6 block conf	TRPC6 act confirm	others
O=C(NCc1cccs1)C1CCCN1C(=O)Nc1ccccc1 (centres undefined)	-	-	-	-	-	-	.	.	.	.	.	.	.	.	.
COc1ccccc1CNCc1ccc(OC)c2ccccc12	-	-8.1	-6.2	-	-7	-	-	-	42%	.	.	.	.	52%	.	HEK293 MPD ctr-2=265%;HEK293 MPD ctr 2-2=-;TRPC4 ctr mod=64%;TRPC4/MOR inh 2=70%
c1ccc(CNc2c3ccccc3nc3ccccc23)cc1	-	-8.3	-7.8	-	-7	-	70%	-	16%	60%	-23%	45%	-450%	-	-
CCOc1ccc(C(=O)CCN2CCCCCC2)cc1	-	-	-	-	-	-	.	.	.	.	.	.	.	.	.
Cc1c(Cl)cccc1Nc1nc(NCCO)c2ccccc2n1	-	-9.5	-6.9	-	-	-	-	-	31%	51%	-	-	-	-	-
CNCCC1Sc2ccccc2Oc2ccccc21 (centres undefined)	-	-5.9	-5.6	-	-	-	-	-	1.9%	.	.	.	.	-	.	HEK293 MPD ctr-2=86%;HEK293 MPD ctr 2-2=-;TRPC4 ctr mod=41%;TRPC4/MOR inh 2=59%
CCN(CC)CCCNC(=O)c1cc2c(=O)n(C)c3ccccc3c2n1C	-	-	-	-	-	-	.	.	.	.	.	.	.	.	.
Cc1cc(C)c2nc(N(CCCN(C)C)C(=O)c3ccc4c(c3)OCCO4)sc2c1	-	-6.4	-8.2	-	-	-	66%	-	-	-	-	-	0.4%	-	-
CCc1ccc(OCC(=O)NNC(=S)NC(=O)C2CCCCC2)c(Br)c1	-	-	-	-	-	-	.	.	.	.	.	.	.	.	.
Cn1c(NCc2ccccc2Cl)nc2ccccc21	-	-	-	-	-	-	.	.	.	.	.	.	.	.	.
CCOC(=O)C1CCN(c2cc3c(cc2NC(=O)c2ccccc2OCC)n(C)c(=O)n3C)CC1	-	-	-	-	-	-	.	.	.	.	.	.	.	.	.

Screening data deposited in PubChem by Johns Hopkins Ion Channel Center.
